Assay results taken from ChEMBL document CHEMBL1828589, “Isoeugenol-based novel potent antioxidants: synthesis and reactivity” (Eur J Med Chem, 2011).

Legend:
Format in all cases: functional
[1] = Antioxidant activity assessed as ferric to ferrous reduction at 30 ug/ml by FRAP assay
Summary of the method: (§1)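 Oyaizu method, adjusted. Diluted compound in ethanol mixed with 0.2 mol/L phosphate buffer pH 6.6 and 1% K3Fe(CN)6, held 50 °C for 20 min. Then 10% trichloroacetic acid added and spun at 10,000g for 10 min. Upper layer mixed with water and 0.1% FeCl3, absorbance read at 700 nm. Mean ± SD of three replicate assays.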

[2] = Antioxidant activity assessed as ferric to ferrous reduction at 20 ug/ml by FRAP assay; summary of the method: as §1
[3] = Antioxidant activity assessed as inhibition of linoleic acid lipid peroxidation at 100 ug/ml measured after 12 hrs by ferric thiocynate method
Summary of the method: (§2)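 Mitsuda ferric thiocyanate method. Linoleic acid/Tween 20 emulsion in 0.2 M phosphate pH 7.0, mixed with ethanolic compound and buffer. Incubated at 37 °C in the dark and sampled every 6 h. Aliquot taken into 75% ethanol, 30% ammonium thiocyanate and 0.02 M FeCl2 in 3.5% HCl; A500 read after 3 min. Inhibition % = (Ac−As)/Ac×100 against a no-compound control. Triplicates.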

[4] = Antioxidant activity assessed as ferric to ferrous reduction at 10 ug/ml by FRAP assay; summary of the method: as §1
[5] = Antioxidant activity assessed as inhibition of linoleic acid lipid peroxidation at 100 ug/ml measured after 24 hrs by ferric thiocynate method; summary of the method: as §2
[6] = Antioxidant activity assessed as inhibition of linoleic acid lipid peroxidation at 100 ug/ml measured after 30 hrs by ferric thiocynate method; summary of the method: as §2
[7] = Antioxidant activity assessed as inhibition of linoleic acid lipid peroxidation at 100 ug/ml measured after 36 hrs by ferric thiocynate method; summary of the method: as §2
[8] = Antioxidant activity assessed as inhibition of linoleic acid lipid peroxidation at 100 ug/ml measured after 18 hrs by ferric thiocynate method; summary of the method: as §2
[9] = Antioxidant activity assessed as residual ABTS+ radical scavenging activity after 30 mins by spectrophotometric analysis
Summary of the method: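 ABTS radical cation formed from 2 mM ABTS and 2.45 mM potassium persulfate in water, kept dark at room temperature for 12 h. Ethanolic compound at 10–30 µg/mL added to the radical solution. Remaining radical read at 734 nm and converted to concentration by a calibration curve (0.033–0.33 mM). IC50 (µM) by regression; three repeats.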

[10] = Antioxidant activity assessed as ferric to ferrous reduction activity at 40 ug/ml by FRAP assay; summary of the method: as §1
[11] = Antioxidant activity assessed as inhibition of linoleic acid lipid peroxidation at 100 ug/ml measured after 6 hrs by ferric thiocynate method; summary of the method: as §2
[12] = Antioxidant activity assessed as superoxide radical scavenging activity after 40 mins by Zhishen's method
Summary of the method: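 Riboflavin (3×10⁻⁵ M), methionine (1×10⁻² M) and NBT (1×10⁻⁴ M) in 0.05 M phosphate pH 7.8. Illuminated 25 °C for 40 min to form formazan; absorbance at 560 nm, with an unilluminated mixture as control. Compounds tested at 10–40 µg/mL. IC50 (µM) by regression; three repeats.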

[13] = system: Radical scavenging activity; assay: Antioxidant activity assessed as residual DPPH radical scavenging activity after 30 mins by spectrophotometric analysis
Summary of the method: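 Compound in ethanol at 10–40 µg/mL (3 mL) mixed with 1 mL of 0.1 mM ethanolic DPPH. Shaken, then left 30 min at room temperature, read at 517 nm. IC50 (µM) is the concentration giving a 50% fall in absorbance, from regression; three repeats.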

IC50 [9] [µM] | IC50 [12] [µM] | IC50 [13] [µM] | SMILES | Activity [1] | Activity [2] | inhibition [3] [%] | Activity [4] | inhibition [5] [%] | inhibition [6] [%] | inhibition [7] [%] | inhibition [8] [%] | Activity [10] | inhibition [11] [%]
8.84 | 42.3 | 40.7 | C/C=C\c1ccc(O)c(OC)c1 [ISOEUGENOL] | 0.41 | 0.37 | 42 | 0.32 | 96 | 91 | 82 | 90 | 0.43 | 28
8.53 | 10.5 | 7.83 | CCC(c1ccc(O)c(OC)c1)c1ccccc1O (configuration not stated) | 0.3 | 0.27 | 75 | 0.26 | 94 | 97 | 96 | 90 | 0.34 | 32
8.43 | 6.17 | 5.8 | CCC(c1ccc(O)c(OC)c1)c1cccc(O)c1O (configuration not stated) | 0.58 | 0.54 | 74 | 0.49 | 94 | 97 | 96 | 90 | 0.73 | 34
8 | 61.3 | 5.84 | Cc1c(C)c2c(c(C)c1O)CCC(C)(C(=O)O)O2 (configuration not stated) [TROLOX] | 0.56 | 0.38 | 70 | 0.23 | 89 | 92 | 86 | 87 | 0.72 | 35
10.1 | 15.3 | 6.71 | CCC(c1ccc(O)c(OC)c1)c1ccc(O)cc1O (configuration not stated) | 0.36 | 0.32 | 75 | 0.27 | 94 | 97 | 94 | 85 | 0.47 | 36

The next lines start with the compound.

SMILES | IC50 [9] [µM] | IC50 [12] [µM] | IC50 [13] [µM] | Activity [1] | Activity [2] | inhibition [3] [%] | Activity [4] | inhibition [5] [%] | inhibition [6] [%] | inhibition [7] [%] | inhibition [8] [%] | Activity [10] | inhibition [11] [%]
Cc1cc(C(C)(C)C)c(O)c(C(C)(C)C)c1 [BUTYLATED HYDROXYTOLUENE] | 10.2 | 28.4 | 11.5 | 0.5 | 0.39 | 81 | 0.27 | 97 | 98 | 98 | 92 | 0.6 | 47
CCOc1cccc(C(CC)c2ccc(O)c(OC)c2)c1O (configuration not stated) | 7.19 | 13.7 | 6.19 | 0.25 | 0.22 | 77 | 0.21 | 96 | 97 | 96 | 89 | 0.28 | 37
CCC(c1ccc(O)c(OC)c1)c1cccc(C(C)C)c1O (configuration not stated) | 7 | 10.1 | 6.3 | 0.2 | 0.2 | 78 | 0.22 | 95 | 97 | 96 | 88 | 0.24 | 38
CCC(c1ccc(O)c(O)c1)c1ccc(O)c(OC)c1 (configuration not stated) | 8.28 | 6.61 | 5.8 | 0.58 | 0.55 | 78 | 0.43 | 96 | 98 | 97 | 90 | 0.64 | 37
